Laboratory results: ChEMBL document CHEMBL5653631, “A Potent and Selective ULK1 Inhibitor Suppresses Autophagy and Sensitizes Cancer Cells to Nutrient Stress” (iScience, 2018)

Legend:
[1] = molecular target: T1, Dual specificity mitogen-activated protein kinase kinase 6 (Homo sapiens) (UniProt P52564); test: Inhibition of human recombinant MAP2K6 at 40 nM in presence of ATP by radiometric assay relative to control
T1 sequence (whole entry): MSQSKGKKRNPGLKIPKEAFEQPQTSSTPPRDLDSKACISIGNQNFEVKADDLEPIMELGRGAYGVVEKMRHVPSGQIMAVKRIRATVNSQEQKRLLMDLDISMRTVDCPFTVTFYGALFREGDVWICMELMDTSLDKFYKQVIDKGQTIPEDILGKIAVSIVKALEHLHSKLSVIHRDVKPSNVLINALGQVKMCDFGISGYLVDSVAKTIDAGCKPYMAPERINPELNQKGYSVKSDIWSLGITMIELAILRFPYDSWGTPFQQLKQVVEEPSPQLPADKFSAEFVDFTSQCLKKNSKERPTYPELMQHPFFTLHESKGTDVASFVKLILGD

[2] = molecular target: Receptor tyrosine-protein kinase erbB-4 (Homo sapiens) (UniProt Q15303); test: Inhibition of human recombinant ErbB4 at 40 nM in presence of ATP by radiometric assay relative to control
Receptor tyrosine-protein kinase erbB-4 (Homo sapiens), sequence (Q15303 whole entry): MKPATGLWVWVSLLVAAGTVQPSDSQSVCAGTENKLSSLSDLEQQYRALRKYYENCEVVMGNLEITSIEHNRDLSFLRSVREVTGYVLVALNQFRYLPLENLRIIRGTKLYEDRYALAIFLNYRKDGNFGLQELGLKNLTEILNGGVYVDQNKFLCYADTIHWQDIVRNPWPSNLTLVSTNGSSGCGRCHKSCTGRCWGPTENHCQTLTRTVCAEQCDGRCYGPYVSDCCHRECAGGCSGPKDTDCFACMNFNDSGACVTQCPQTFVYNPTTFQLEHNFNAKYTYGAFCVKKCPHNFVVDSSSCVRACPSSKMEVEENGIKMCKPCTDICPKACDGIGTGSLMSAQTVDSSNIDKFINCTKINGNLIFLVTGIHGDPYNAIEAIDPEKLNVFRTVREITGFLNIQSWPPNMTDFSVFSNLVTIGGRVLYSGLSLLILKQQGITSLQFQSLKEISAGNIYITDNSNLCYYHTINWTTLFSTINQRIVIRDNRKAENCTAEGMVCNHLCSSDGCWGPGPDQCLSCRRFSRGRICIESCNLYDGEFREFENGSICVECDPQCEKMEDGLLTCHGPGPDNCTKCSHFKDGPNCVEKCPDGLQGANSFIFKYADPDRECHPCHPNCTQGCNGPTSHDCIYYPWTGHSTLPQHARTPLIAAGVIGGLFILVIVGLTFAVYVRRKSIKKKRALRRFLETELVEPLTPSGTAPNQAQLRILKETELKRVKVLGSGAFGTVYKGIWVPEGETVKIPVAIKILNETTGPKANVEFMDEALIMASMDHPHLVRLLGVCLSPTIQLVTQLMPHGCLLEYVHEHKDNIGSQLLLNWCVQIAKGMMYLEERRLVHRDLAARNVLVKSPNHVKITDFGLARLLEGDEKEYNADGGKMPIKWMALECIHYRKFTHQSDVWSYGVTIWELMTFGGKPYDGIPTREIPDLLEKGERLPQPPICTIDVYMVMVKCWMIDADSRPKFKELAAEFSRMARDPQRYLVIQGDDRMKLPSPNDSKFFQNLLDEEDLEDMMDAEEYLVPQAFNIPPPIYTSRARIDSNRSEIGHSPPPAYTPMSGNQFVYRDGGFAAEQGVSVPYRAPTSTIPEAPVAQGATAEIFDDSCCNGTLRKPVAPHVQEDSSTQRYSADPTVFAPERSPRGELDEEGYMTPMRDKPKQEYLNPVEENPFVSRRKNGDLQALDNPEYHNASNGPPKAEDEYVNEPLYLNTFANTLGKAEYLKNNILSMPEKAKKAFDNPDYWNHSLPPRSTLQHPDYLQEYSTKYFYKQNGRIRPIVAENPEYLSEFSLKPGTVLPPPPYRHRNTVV

[3] = molecular target: T2, Dual specificity tyrosine-phosphorylation-regulated kinase 3 (Homo sapiens) (UniProt O43781); test: Inhibition of human recombinant DYRK3 at 40 nM in presence of ATP by radiometric assay relative to control
T2 sequence (whole entry): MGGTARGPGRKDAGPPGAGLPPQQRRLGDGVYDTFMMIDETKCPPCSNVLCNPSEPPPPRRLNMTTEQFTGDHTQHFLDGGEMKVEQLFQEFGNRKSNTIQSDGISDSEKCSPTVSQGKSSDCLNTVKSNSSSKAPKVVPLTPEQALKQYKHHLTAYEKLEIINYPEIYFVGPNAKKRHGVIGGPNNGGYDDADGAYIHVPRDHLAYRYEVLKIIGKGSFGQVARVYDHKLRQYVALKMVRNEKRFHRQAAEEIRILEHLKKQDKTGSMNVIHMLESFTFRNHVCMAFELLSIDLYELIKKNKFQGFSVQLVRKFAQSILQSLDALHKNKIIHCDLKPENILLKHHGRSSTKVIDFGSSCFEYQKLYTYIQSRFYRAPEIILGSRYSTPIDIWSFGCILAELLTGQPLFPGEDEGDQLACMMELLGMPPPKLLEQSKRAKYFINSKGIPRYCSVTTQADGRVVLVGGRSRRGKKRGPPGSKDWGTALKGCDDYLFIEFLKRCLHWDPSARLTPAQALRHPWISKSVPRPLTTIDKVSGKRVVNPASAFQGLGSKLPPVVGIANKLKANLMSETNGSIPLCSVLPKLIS

[4] = molecular target: Protein kinase C theta type (Homo sapiens) (UniProt Q04759); test: Inhibition of human recombinant PKCt at 40 nM in presence of ATP by radiometric assay relative to control
Protein kinase C theta type (Homo sapiens), sequence (Q04759 whole entry, looked up): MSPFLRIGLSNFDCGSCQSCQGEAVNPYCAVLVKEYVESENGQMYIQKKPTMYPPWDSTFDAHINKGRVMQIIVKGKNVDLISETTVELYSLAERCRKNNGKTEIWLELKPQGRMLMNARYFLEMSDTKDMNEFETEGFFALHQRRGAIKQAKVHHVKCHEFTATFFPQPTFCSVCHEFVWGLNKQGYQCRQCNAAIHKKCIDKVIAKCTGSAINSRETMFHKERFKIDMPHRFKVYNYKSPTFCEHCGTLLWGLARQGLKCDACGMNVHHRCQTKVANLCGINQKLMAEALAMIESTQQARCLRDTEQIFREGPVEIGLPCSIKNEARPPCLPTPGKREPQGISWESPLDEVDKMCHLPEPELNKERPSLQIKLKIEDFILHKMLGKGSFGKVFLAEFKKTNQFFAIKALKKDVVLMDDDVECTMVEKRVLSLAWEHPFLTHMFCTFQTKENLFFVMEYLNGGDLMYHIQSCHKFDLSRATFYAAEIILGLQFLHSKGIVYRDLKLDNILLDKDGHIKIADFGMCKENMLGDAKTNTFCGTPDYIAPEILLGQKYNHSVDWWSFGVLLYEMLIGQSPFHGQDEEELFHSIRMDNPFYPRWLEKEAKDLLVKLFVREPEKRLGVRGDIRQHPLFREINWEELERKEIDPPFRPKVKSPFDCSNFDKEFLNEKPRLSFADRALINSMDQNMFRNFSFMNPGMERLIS

[5] = molecular target: Calcium/calmodulin-dependent protein kinase kinase 1 (Homo sapiens) (UniProt Q8N5S9); test: Inhibition of human recombinant CaMKK1 at 15 nM in presence of ATP by radiometric assay relative to control
Calcium/calmodulin-dependent protein kinase kinase 1 (Homo sapiens), sequence (Q8N5S9 whole entry, looked up): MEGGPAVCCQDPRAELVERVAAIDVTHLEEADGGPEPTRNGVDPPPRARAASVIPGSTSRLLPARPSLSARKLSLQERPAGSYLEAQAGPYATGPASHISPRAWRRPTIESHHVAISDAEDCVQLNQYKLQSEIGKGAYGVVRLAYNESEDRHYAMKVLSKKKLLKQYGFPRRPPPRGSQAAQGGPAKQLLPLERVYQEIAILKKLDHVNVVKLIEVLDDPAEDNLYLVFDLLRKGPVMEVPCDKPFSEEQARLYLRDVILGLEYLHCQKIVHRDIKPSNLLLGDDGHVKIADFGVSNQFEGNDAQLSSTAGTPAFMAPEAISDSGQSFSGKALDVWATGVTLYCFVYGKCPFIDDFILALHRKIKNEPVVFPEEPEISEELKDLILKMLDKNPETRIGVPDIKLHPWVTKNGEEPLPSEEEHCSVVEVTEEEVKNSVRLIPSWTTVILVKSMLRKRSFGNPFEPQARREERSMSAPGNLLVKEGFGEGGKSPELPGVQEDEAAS

[6] = molecular target: Glycogen synthase kinase-3 alpha (Homo sapiens) (UniProt P49840); test: Inhibition of human recombinant GSK3A at 15 nM related to control ULK1
[7] = molecular target: Cyclin-dependent kinase-like 1 (Homo sapiens) (UniProt Q00532); test: Inhibition of human recombinant CDKL1 at 15 nM related to control ULK1
Cyclin-dependent kinase-like 1 (Homo sapiens), sequence (Q00532 whole entry): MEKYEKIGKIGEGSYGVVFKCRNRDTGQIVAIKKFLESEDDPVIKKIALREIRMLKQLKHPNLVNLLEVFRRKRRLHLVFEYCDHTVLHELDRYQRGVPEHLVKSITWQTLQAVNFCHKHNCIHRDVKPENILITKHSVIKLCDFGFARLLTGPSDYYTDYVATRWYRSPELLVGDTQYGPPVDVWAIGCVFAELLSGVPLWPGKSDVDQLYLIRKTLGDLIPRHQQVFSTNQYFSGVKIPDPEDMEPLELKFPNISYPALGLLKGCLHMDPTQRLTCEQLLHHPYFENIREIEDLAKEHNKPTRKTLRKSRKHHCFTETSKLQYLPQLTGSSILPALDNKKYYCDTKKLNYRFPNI

[8] = molecular target: Serine/threonine-protein kinase SIK3 (Homo sapiens) (UniProt Q9Y2K2); test: Inhibition of human recombinant QSK at 15 nM in presence of ATP by radiometric assay relative to control
Serine/threonine-protein kinase SIK3 (Homo sapiens), sequence (Q9Y2K2 whole entry, looked up): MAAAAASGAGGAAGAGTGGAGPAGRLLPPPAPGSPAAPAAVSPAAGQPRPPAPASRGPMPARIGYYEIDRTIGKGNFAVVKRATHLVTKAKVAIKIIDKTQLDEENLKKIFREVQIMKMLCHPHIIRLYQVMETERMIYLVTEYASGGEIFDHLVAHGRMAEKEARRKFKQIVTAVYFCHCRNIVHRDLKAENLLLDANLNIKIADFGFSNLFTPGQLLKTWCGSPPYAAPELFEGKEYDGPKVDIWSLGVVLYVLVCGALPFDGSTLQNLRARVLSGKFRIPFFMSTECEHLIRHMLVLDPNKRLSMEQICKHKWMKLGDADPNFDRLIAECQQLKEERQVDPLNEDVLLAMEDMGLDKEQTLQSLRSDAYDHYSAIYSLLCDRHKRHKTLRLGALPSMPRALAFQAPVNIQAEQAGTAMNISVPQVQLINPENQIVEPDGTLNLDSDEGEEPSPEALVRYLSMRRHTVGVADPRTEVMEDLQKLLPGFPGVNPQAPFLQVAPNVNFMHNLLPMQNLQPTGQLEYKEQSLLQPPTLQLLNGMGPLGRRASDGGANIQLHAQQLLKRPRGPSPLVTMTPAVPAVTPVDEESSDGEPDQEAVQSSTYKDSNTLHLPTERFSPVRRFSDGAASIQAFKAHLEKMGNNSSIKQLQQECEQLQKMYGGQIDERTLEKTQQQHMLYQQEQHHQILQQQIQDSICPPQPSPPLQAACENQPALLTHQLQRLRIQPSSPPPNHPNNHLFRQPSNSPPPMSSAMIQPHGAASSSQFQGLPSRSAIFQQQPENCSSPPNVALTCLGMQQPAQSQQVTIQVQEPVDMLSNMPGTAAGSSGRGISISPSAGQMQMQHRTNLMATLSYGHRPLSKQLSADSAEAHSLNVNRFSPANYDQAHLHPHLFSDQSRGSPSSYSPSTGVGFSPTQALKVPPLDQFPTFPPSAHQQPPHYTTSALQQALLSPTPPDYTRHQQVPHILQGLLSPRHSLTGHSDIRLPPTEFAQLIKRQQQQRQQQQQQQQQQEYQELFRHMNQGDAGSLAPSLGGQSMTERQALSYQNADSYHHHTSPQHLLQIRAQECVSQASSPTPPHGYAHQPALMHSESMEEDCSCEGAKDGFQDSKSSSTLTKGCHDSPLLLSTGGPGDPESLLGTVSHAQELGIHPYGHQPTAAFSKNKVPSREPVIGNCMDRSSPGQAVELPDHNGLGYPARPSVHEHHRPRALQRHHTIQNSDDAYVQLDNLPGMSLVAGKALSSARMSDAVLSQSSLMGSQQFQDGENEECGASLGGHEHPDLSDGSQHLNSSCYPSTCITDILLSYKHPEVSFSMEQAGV

[9] = molecular target: Tyrosine-protein kinase ABL2 (Homo sapiens) (UniProt P42684); test: Inhibition of human recombinant ABL2 at 15 nM in presence of ATP by radiometric assay relative to control
Summary of the method: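 Panel of 327 recombinant human kinases in radiometric activity assays, each screened in duplicate at a single inhibitor concentration; percent activity remaining relative to vehicle control, percent inhibition taken as 100 minus activity remaining.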

[10] = molecular target: Interleukin-1 receptor-associated kinase 1 (Homo sapiens) (UniProt P51617); test: Inhibition of human recombinant IRAK1 at 500 nM related to control ULK1
Interleukin-1 receptor-associated kinase 1 (Homo sapiens), sequence (P51617 whole entry, looked up): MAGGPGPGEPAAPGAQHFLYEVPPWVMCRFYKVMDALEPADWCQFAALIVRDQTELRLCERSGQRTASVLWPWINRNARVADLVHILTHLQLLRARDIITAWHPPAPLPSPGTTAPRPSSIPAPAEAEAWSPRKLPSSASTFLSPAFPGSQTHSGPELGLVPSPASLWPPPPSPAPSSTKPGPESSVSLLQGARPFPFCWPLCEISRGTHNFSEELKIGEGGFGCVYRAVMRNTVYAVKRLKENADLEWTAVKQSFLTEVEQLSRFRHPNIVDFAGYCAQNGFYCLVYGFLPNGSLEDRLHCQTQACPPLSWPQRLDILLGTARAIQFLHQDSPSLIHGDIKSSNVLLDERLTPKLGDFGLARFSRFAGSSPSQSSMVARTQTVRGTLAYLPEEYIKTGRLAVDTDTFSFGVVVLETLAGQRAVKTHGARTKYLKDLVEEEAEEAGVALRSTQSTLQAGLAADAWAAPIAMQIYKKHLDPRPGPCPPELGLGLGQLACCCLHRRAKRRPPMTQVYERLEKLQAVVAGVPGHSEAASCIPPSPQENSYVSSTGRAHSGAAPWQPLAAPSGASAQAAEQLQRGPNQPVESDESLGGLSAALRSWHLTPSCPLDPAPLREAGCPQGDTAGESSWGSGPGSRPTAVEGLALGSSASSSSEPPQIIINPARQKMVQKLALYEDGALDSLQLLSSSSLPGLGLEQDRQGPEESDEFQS

[11] = molecular target: T1, Dual specificity mitogen-activated protein kinase kinase 6 (Homo sapiens); test: Inhibition of human recombinant MAP2K6 at 500 nM related to control ULK1
[12] = molecular target: T3, Mitogen-activated protein kinase kinase kinase kinase 2 (Homo sapiens) (UniProt Q12851); test: Inhibition of human recombinant GCK at 500 nM in presence of ATP by radiometric assay relative to control
T3 sequence (whole entry): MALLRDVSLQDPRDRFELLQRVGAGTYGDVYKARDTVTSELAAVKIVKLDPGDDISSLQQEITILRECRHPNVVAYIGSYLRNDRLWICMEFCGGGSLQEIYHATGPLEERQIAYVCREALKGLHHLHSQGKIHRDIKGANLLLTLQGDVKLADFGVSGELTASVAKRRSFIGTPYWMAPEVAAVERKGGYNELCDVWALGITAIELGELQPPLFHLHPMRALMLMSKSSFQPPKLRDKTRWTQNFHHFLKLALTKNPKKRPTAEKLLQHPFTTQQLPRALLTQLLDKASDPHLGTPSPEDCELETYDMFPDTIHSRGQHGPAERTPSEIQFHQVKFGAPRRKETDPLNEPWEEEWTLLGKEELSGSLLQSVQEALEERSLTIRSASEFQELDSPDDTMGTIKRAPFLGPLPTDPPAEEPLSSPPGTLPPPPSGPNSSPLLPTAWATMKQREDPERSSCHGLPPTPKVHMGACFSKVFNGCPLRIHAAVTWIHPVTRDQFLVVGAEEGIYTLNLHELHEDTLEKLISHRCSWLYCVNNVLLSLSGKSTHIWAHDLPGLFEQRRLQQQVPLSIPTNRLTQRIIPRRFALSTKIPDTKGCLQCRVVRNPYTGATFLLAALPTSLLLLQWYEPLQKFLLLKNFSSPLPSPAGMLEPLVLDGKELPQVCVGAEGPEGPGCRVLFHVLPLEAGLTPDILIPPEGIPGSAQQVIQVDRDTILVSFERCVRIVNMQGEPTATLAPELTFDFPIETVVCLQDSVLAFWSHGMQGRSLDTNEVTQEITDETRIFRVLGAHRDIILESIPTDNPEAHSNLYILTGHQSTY

O=C(N[C@@H](C1CC1)C(F)(F)F)c1cc(-c2cnn3cc(-c4ccc(F)cc4)cnc23)cs1
inhibition [1]: 0%
inhibition [2]: 0%
inhibition [3]: 30%
inhibition [4]: 0%

CC(C)[C@H](NC(=O)c1cc(-c2cnn3cc(-c4ccc(OCCN5CCCCC5)cc4)cnc23)cs1)C(F)(F)F
inhibition [5]: 0%
fold change (FC) [6]: 0
fold change (FC) [7]: 0.27
inhibition [8]: 86%
inhibition [9]: 42%

CNC(=O)c1ccccc1Oc1nc(Nc2cc(OC)c(OC)c(OC)c2)ncc1Br
fold change (FC) [10]: 0.2
fold change (FC) [11]: 0.07
inhibition [12]: 33%
